High-throughput results (PubChem BioAssay)
Smad3 inh = inhibitors of human Smad3 transcription factor binding; P84022; TR-FRET Smad3/Dy647-FoxH1 peptide binding, europium anti-His; inhibition, % at 25 µM; actives 0.29% (n = 88,000);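 active means compounds that reduce the energy-transfer binding signal between the protein and its labelled peptide by more than half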
Target sequence (P84022 whole entry, looked up): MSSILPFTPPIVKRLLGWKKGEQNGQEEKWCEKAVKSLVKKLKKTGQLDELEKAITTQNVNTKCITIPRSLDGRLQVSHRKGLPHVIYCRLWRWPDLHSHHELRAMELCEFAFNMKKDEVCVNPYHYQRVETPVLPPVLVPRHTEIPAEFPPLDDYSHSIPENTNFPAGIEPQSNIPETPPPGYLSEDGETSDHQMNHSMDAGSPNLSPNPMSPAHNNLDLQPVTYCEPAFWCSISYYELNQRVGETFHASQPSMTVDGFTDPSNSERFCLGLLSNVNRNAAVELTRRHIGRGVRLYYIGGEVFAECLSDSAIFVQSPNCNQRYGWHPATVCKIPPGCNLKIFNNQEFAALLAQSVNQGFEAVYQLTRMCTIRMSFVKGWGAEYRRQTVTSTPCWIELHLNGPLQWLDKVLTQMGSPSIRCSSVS
Mac1 fbg enh = increases human CD11b/CD18 adhesion to fibrinogen; K562 CD11b/CD18 adhesion to fibrinogen, ATPlite luminescence; activation, % at 10 µM; actives 0.07% (n = 93,000); AID 1499;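 active means 10 µM primary screen giving 50% or more activity, confirmed by 40% or more on retest at that dose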
EphB4 ephrin blk = blocks human EphB4 binding to ephrin-B2; EphB4 LBD / TNYL-RAW-Alexa532 peptide, fluorescence polarization; inhibition, % at 7 µM; actives 0.15% (n = 97,000); P54760;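 active means inhibition above the screen-wide mean inhibition plus 3 SD, cut at about 15% in these data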
Mac1 fbg inh = blocks human CD11b/CD18 adhesion to fibrinogen. K562 CD11b/CD18 adhesion to fibrinogen, ATPlite luminescence; Mn2+ added to activate the integrin. inhibition, % at 10 µM. actives 0.54% (n = 93,000). AID 1497;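 active means primary inhibition of 50% or more at 10 µM, then 40% or more on retest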
Phagocyt inh = macrophage phagocytosis inhibition. J774A.1 macrophage IgG-bead phagocytosis, imaging. inhibition, % at 5 µM. actives 0.07% (n = 110,000). AID 1029;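 active means inhibition above the mean of the plate negative controls plus 5 SD, cut at about 13% in these data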;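 further: phagocytic index as fraction of beads internalized from green versus red external bead signal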
Rev-RRE block = disrupts HIV-1 Rev binding to RRE RNA; P05866; Rev peptide-RRE RNA binding, FRET; inhibition, % at 8 µM; actives 0.79% (n = 97,000); AID 704;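 active means inhibition above the screen-wide mean plus 3 SD, cut at about 35% in these data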
Target sequence (P05866 whole entry, looked up): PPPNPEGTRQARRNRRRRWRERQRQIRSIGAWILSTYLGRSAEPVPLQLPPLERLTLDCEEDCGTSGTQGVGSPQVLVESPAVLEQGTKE
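Test system – labelled RRE RNA duplex and labelled Rev peptide · Reagent – labelled Rev peptide · Doses – one concentration, 8 µM nominal · Incubation – 5 + 15 min at 25 °C · Signal – FRET fluorescence readout · Read-out basis – % inhibition of FRET ratio versus controls · Control set – DMSO wells as 0% and neomycin B wells as 100% inhibition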
Hits are given with their value; 0 = inactive; - = no result shown; [ ] = remark or other dose. A selection: hits, their analogues and other compounds. The true share with any hit is near 1.3%.

SMILES	Smad3 inh	Mac1 fbg enh	EphB4 ephrin blk	Mac1 fbg inh	Phagocyt inh	Rev-RRE block
N#Cc1c(C(F)(F)F)cc(-c2ccc(Cl)cc2)[nH]c1=O	-	0	0	104	0	0
CCOC(=O)CN1C(=O)S/C(=C/c2ccc(OC)c([N+](=O)[O-])c2)C1=O	-	-	-	-	0	-
O=C(NNC(=O)C1CCCCC1)C(=O)NC1CCCCC1	-	0	16	0	0	0
COc1ccc2c(C)cc(SCC(=O)N3CCOCC3)nc2c1	0	0	0	0	0	60
OCCCNC(=S)Nc1ccc2nc(-c3ccccn3)c(-c3ccccn3)nc2c1	-	-	0	-	-	36
Cc1ccc([C@@H](O)c2cnc(C)n2Cc2ccccc2)cc1	0	-	-	-	-	-
CCCCN1C2CCCC1CC(NC(=O)N(C(C)C)C(C)C)C2 (centres undefined)	0	-	0	-	-	0
Cn1ccnc1C(O)c1ccc(OCc2ccccc2)cc1 (centres undefined)	0	0	-	0	0	-
COc1cccc(/C=N/n2cnc3ccccc32)c1OC	0	0	0	0	0	0
CN1CCc2c(sc(/N=C/c3cccs3)c2C(N)=O)C1	0	0	0	0	0	81
Cn1c(=O)c2ncn(CC(=O)Nc3ccc4c5c(cccc35)CC4)c2n(C)c1=O	0	0	0	0	0	46
CCCCC(=O)c1ccc(O)cc1O	0	-	0	-	-	0
OCC1CCCN(c2nc(CN3CCCCC3)nc3scc(-c4ccccc4)c23)C1 (centres undefined)	-	0	-	0	0	-
CCOc1cc(/C=N/NC(=O)CNc2ccc(C)cc2)ccc1OC(=O)c1ccccc1	0	0	0	0	174	0
COc1cc2c(=O)n(CC3CCCO3)c(=O)n(CC(=O)Nc3cccc(Cl)c3)c2cc1OC (centres undefined)	83[fluorescence artefact?]	0	0	0	0	0
CC1=NC(=O)C(N=Nc2cccc3ccccc23)N1c1ccccc1 (centres undefined)	0	-	0	-	-	0
Cc1cc(/C=C2\SC(=S)N(Cc3ccco3)C2=O)c(C)n1-c1cccnc1	-	-	0	-	-	95[fluorescence artefact?]
N#C/C(=C/c1ccc(N2CCOCC2)o1)c1nc2ccccc2[nH]1	0	-	0	-	-	136[fluorescence artefact?]
CCC(CC)=N/N=C/c1c(O)n(CC)c2cc(C3=NNC(=O)CC3)ccc12	0	-	0	-	-	0
CCOC(=O)CN1C(=O)S/C(=C/c2ccc(N3CCCCC3)o2)C1=O	-	0	0	0	0	112[fluorescence artefact?]
CC(C)[C@H](N=Cc1ccccc1O)C(=O)O	0	-	-	-	-	-
Oc1cc(O)c2c(c1)O[C@@H](c1ccc(O)c(O)c1)[C@H](O[C@@]1(c3cc(O)c(O)c(O)c3)Oc3cc(O)cc(O)c3[C@H](O)[C@H]1O)C2	0	-	-	-	-	-
CCC1=NN2C(=N)/C(=C\c3ccc(SCc4ccco4)o3)C(=O)N=C2S1	0	0	0	0	0	36
O=C(Cc1ccc(Br)cc1)c1ccc(O)cc1O	-	0	0	78	0	0
C=C1CCO[C@@]2([C@H](O)[C@@](C)(O)CO)NC(=O)[C@]1(O)NC2=O	0	-	-	-	-	-
SMILES	Smad3 inh	Mac1 fbg enh	EphB4 ephrin blk	Mac1 fbg inh	Phagocyt inh	Rev-RRE block
NNS(=O)(=O)c1cc(C(=O)O)cc(C(=O)O)c1	0	-	-	-	-	-
COc1cc2cc(C(c3nnnn3C3CCCC3)N3CCCCCC3)c(=O)[nH]c2cc1OC (centres undefined)	0	0	0	0	0	58
CC(C)C1Cc2c(sc3[nH]c(=S)n(Cc4ccccc4)c(=O)c23)CO1 (centres undefined)	0	0	0	53	0	0
Cc1cc(OCC(=O)Nc2ccncc2)c(C)cc1Br	0	0	0	98	0	0
COc1ccc(Cn2nnnc2C(c2cc3ccc(OC)cc3[nH]c2=O)N2CCC(C)CC2)cc1 (centres undefined)	0	0	16	0	0	0
COC(=O)c1ccc(Oc2c(Cl)cccc2[N+](=O)[O-])cc1	-	-	-	-	0	-
Cc1ccc(S(=O)(=O)c2c(N)n(Cc3ccco3)c3nc4ccccc4nc23)cc1C	0	0	0	0	-	0
COC(=O)CN1C(=O)S/C(=C/c2ccc(N3CCCCC3)o2)C1=O	-	-	0	-	-	140[fluorescence artefact?]
Cc1cc(C)cc(OCC(=O)NCc2nc(-c3ccccc3)no2)c1	0	0	0	0	23	0
CC1(C)Cc2c(sc3nnn(Cc4ccc(Cl)cc4)c(=O)c23)CO1	-	-	-	-	38[artifact]	-
C[N+](C)(C)CCN(Cc1cccs1)c1ccccn1	0	-	-	-	-	-
CCOC(=O)c1sc(NC(=O)c2cc(-c3ccccc3C)nc3ccccc23)c(C#N)c1C	-	0	0	93	0	0
CC1(C)Cc2ccccc2-c2nnc(SCC(=O)Nc3nc4ccccc4s3)n21	0	0	18	0	0	0
CCCc1nc2sc(C(=O)OCC)c(N)c2c2c1COC(C)(C)C2	0	0	0	0	0	0
c1ccc2[nH]c3cc4ncnc4cc3nc2c1	-	-	-	-	0	-
CCn1c(C)nc2cc(-c3nc4n(n3)Cc3ccccc3-4)ccc21	0	0	-	98	0	-
O=C(NC(=S)Nc1ccc(Oc2ccccc2)cc1)c1ccc(Cl)cc1	-	0	0	78	0	0
CN(C)Cc1ccc(C(C)(C)C)cc1-c1cc(C(C)(C)C)ccc1CN(C)C	0	-	-	-	-	-
NC(N)=N[C@H](CC(=O)O)c1ccccc1	0	-	-	-	-	-
CCCCCCOC(=O)C(C#N)c1nc2ccccc2nc1N1CCCCC1 (centres undefined)	0	0	0	0	0	0
CCOC(=O)Cc1csc(NC(=O)c2ccc(Cl)nc2)n1	0	-	0	-	-	41
O=C(NNC1=C(C(=O)C(F)(F)F)CCC1)c1ccc(Cl)cc1	0	0	0	96	0	0
CCCCNc1c2c3c(cccc3n(C)c1=O)C(=O)c1ccccc1-2	0	-	0	-	-	142[fluorescence artefact?]
O=C(CN1CCCC(O)C1)N1c2ccccc2Sc2ccc(C(F)(F)F)cc21 (centres undefined)	0	0	0	0	0	0
COC(=O)c1ccc2c(c1)C(C)(C)C(/C=C/c1ccc(O)cc1)=[N+]2C	-	0	0	0	0	79[fluorescence artefact?]
SMILES	Smad3 inh	Mac1 fbg enh	EphB4 ephrin blk	Mac1 fbg inh	Phagocyt inh	Rev-RRE block
COc1ccc2c3c([nH]c2c1)[C@H]1C[C@@H]2[C@H](C[C@@H](O)[C@H](OC)[C@H]2C(=O)O)CN1CC3	0	-	-	-	-	-
CN1CCc2nc3sc(C(=O)C45CC6CC(CC(C6)C4)C5)c(N)c3cc2C1	-	118	0	0	0	0
CC(C)CCn1c(SCCN2CCOCC2)nc2c1c(=O)[nH]c(=O)n2C	0	0	18	0	0	0
COC(=O)c1ccc2c(c1)C(C)(C)C(/C=C/c1ccc(OC)c(OC)c1OC)=[N+]2C	0	0	0	107	0	0
CC(C)=N[C@H](C(=O)O)C(C)(C)S	0	-	-	-	-	-
CC(C)c1ccc(C2C(C#N)=C(N)N3C(=C2C#N)Sc2ccccc23)cc1 (centres undefined)	0	0	0	0	0	56
O=C(Nc1c(-c2ccccc2)nc2sccn12)c1ccccc1	51	0	-	0	0	-
CCOC(=O)c1oc2cccc(O)c2c1C	0	0	0	0	0	0
CC1(C)Cc2c(c(N3CCOCC3)nc3sc(-c4ccc(C(=O)O)o4)c(N)c23)CO1	-	-	0	-	-	40
